# Screens deposited in PubChem by several laboratories.
# UCH37 DUB inh = human UCH37 deubiquitinating enzyme inhibition | Q9Y5K5 | purified proteasome/UCH37, Ub-AMC cleavage fluorescence | inhibition, % (no concentration beside the values) | actives 0.33% (n = 330,000) | AID 588478;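 active means mean inhibition over replicate wells above about 20%, limit read from the data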
# Target sequence (Q9Y5K5 whole entry, looked up): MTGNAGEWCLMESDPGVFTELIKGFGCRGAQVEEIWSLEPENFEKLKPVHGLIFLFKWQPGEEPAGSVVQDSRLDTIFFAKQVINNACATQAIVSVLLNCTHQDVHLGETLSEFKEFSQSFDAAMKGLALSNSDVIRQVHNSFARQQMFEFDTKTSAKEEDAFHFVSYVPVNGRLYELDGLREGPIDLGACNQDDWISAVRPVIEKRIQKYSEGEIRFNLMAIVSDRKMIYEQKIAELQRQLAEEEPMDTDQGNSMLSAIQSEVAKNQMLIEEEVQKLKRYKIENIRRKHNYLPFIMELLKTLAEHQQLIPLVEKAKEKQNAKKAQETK
#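 Material: human UCH37 enzyme supplied as purified proteasome complex. Measure: % inhibition of Ub-AMC cleavage fluorescence. Medium: pH 7.4 Tris-HCl (50 mM) with ovalbumin, ATP-MgCl2, DTT. Times: 30 min preincubation with enzyme, 25 min cleavage at room temperature. Detection: AMC fluorescence intensity at 355/460 nm.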
# TDP2 absorb = blocks human TDP2 phosphodiesterase activity | O95551 | recombinant TDP2, T5PNP hydrolysis, p-nitrophenol absorbance 415 nm | inhibition, % at 12.8 µM | actives 0.34% (n = 370,000) | AID 720702;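 active means inhibition above the mean of all tested compounds plus 3 SD, set per campaign, cut at about 25% in these data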
#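 Evaluation: % inhibition relative to enzyme-containing and enzyme-free wells. Material: recombinant human TDP2. Benchmarks: enzyme-free and DMSO wells. Timing: enzyme reaction with compound for 2 h at 37 °C. Compound dosing: 12.8 µM only. Measured by: p-Nitrophenol epi absorbance. Reagent: T5PNP substrate at 5 mM, a TopII-DNA adduct mimic. Replication: single well per compound.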
# PAD4 FP inh = PAD4 (human) enzyme inhibition; Q9UM07; recombinant PAD4, RCA probe fluorescence polarization; inhibition, % at 6.36 µM; actives 0.41% (n = 330,000);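 active means percent inhibition above a cutoff equal to the mean of all tested compounds plus 3 SD, cut at about 15% in these data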
# GSTO1 counter = counter-screen for RBBP9 inhibitors: inhibitors of human GSTO1 | actives 1.1% (n = 300,000) | recombinant GSTO1, activity-based probe fluorescence polarization | AID 1974 | inhibition, % at 5.96 µM;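 active means inhibition above the campaign mean inhibition plus 3 SD, cut at about 35% in these data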
# HKDC1 inhibitor = blocks human hexokinase HKDC1 activity; Q2TB90; recombinant HKDC1, G6PDH/diaphorase resazurin coupled fluorescence; inhibition, % at 20 µM; actives 0.16% (n = 340,000); AID 493160;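 active means inhibition above about 35% when tested at 20 µM, limit read from the data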
#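 Material: recombinant HKDC1 hexokinase; Amount: HKDC1 at 5 µg/mL; Medium: Tris pH 8.0 buffer with MgCl2, Tween-20, BSA, BME; Schedule: 90 min reaction incubation at room temperature, dark; Technique: coupled resazurin fluorescence, excitation 525 nm, emission 613 nm.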
# CTSL1 counter = blocks F. hepatica cathepsin L1 in PFM18AAP counter-screen; actives 0.49% (n = 300,000); inhibition, % at 5.96 µM; AID 1906; recombinant F. hepatica cathepsin L1, Z-Leu-Arg-MCA fluorescence;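 active means inhibition above the mean of all tested compounds plus 3 SD, set per screening campaign, cut at about 17% in these data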
# A number is an active result; – = inactive; · = no result given; ! = a repeat was not active. Rows were chosen to be rich in hits. Some 1.6% of all compounds tested hit in one or more screens of this group.
SMILES,UCH37 DUB inh,TDP2 absorb,PAD4 FP inh,GSTO1 counter,HKDC1 inhibitor,CTSL1 counter
CN(C(=O)c1cc2c(=O)n3ccccc3nc2n1C)C1CCCCC1,–,–,–,–,–,18
CC(=O)CSc1nc2c(c(=O)[nH]c(=O)n2C)n1Cc1cccc(Br)c1,–,–,–,–,–,35
O=C(NN=Cc1ccccc1OCC(=O)N1CCCC1)C(=O)Nc1ccccc1F,–,·,·,·,·,·
COCCNC(=O)C(=O)Nc1cc2c3c(c1)C(C)C(=O)N3CCC2 (centres undefined),–,–,–,–,–,18
Cc1ccc(P(=O)(CO)c2ccc(C)cc2)cc1,–,–,–,–,–,–
CC1CN(C(=S)Nc2ccc(Cl)cc2)CC(C)O1 (centres undefined),–,–,–,–,–,–
O=c1ccc(-c2ccc(S(=O)(=O)Nc3cccc([N+](=O)[O-])c3)s2)n[nH]1,–,–,–,–,–,21.4
CCOC(=O)C=c1sc(=Cc2ccc(C(=O)OC)cc2)c(=O)n1CC(=O)Nc1ccccc1,–,·,·,·,·,·
Cc1ccc(-n2nc(C)c(NC(=O)CCl)c2C)cc1,–,–,–,84.1,–,–
COCc1cc(C)nc(SCC(=O)Nc2ccc3[nH]c(=O)[nH]c3c2)c1C#N,–,–,–,–,–,–
CCCN(CCC)c1nc(C#N)nc(N(CCC)CCC)n1,–,–,–,–,–,17.7
Cc1cc(=O)oc2cc(OCCSCCN3CCCC3)ccc12,–,–,–,–,–,–
O=C(NN=Cc1cccc(O)c1)c1cc(-c2ccccc2)nc2ccccc12,–,·,·,·,·,·
O=C1C(Cl)=C(N2CCCCC2)C(=O)N1c1ccccc1,–,–,–,–,–,54
Cc1cccc(Nc2nc(N)nc(CCl)n2)c1C,·,–,–,65,–,–
O=C(O)c1ccc(S(=O)(=O)Nc2ccc(O)c(Sc3nc4ccccc4s3)c2)cc1,–,–,–,55,–,–
COc1ccc(C(=O)/C=C/c2ccccc2)c(O)c1,–,–,–,–,–,22
Clc1ccccc1C=NN1CCN(Cc2ccccc2)CC1,–,·,·,·,·,·
O=C(Cc1cc(=O)[nH][nH]1)N/N=C/C=C/c1ccccc1,·,–,–,35.7!,–,–
O=C(CSc1nncc(=O)[nH]1)Nc1cccc([N+](=O)[O-])c1,–,–,–,35,–,–
CCCN(Cc1cc2cc(C)ccc2[nH]c1=O)C(=O)c1cccc([N+](=O)[O-])c1,–,–,–,–,–,18.6
CC(CCc1ccco1)=NNC(=O)CNc1c(Br)cc(Br)cc1Br,–,·,·,·,·,·
COc1ccc(-c2oc(NC(=O)CSc3nncn3C)c(C#N)c2-c2ccc(OC)cc2)cc1,–,–,–,–,–,30.3
O=C(O)c1cc(N=Nc2c(O)ccc3ccccc23)cc(C(=O)O)c1,26,–,·,·,–,·
CCOc1ccc(Nc2nc(N)nc(CSC(=S)N3CCOCC3)n2)cc1,–,–,–,–,–,18
SMILES,UCH37 DUB inh,TDP2 absorb,PAD4 FP inh,GSTO1 counter,HKDC1 inhibitor,CTSL1 counter
Fc1ccc(Nc2nc(-c3ccncc3)cs2)cc1,–,–,–,–,–,–
O=C(OCn1ncc(Br)c(Br)c1=O)c1ccc(F)cc1,–,·,25.7,36.1,–,–
COc1cc(C=NNC(=O)CNC(=O)C2COc3ccccc3O2)ccc1O (centres undefined),–,·,·,·,·,·
Cc1cc2ccccc2c(=O)[nH]1,–,–,–,–,–,–
CCn1c(SCC(=O)NCCOc2ccccc2)nc2ccccc2c1=O,28,–,–,–,–,–
CCn1c(SCC(=O)Nc2oc(-c3ccccc3)c(-c3ccccc3)c2C#N)nnc1-c1ccco1,–,–,–,–,–,–
COc1cc(C=NN2CCN(Cc3ccc(Cl)cc3)CC2)cc(Br)c1O,–,·,·,·,·,·
COC(=O)c1ccccc1NC(=O)c1ccccc1OC,–,–,–,–,–,–
COc1ccc(-c2n[nH]c3c2CN(C(=O)c2ccc(OC)c(OC)c2)CC3)cc1,–,–,–,–,–,34
COC(=O)C(CCC(C(=O)OC)N1C(=O)c2ccccc2C1=O)N1C(=O)c2ccccc2C1=O (centres undefined),·,–,·,·,–,·
CCOC(=O)c1c(S(=O)(=O)NCC2CCN(Cc3cccc(F)c3)CC2)c(C)n(C)c1C,–,–,–,–,–,44
CN(C)Cc1c(O)ccc2c(=O)c(-c3ccc(Cl)cc3)coc12,–,–,–,–,–,–
Fc1ccc(C2Nc3cccc4cccc(c34)N2)cc1,·,–,–,37.1,–,–
